Series [1] in a line: Effect on growth of Lactobacillus gasseri EX336960VC03 HM 400 measured after 48 hrs in 5% CO2 by CLSI method. The following applies: lactobacillus gasseri ex336960vc03, 48 h.
Series [2] in a line: Effect on growth of Lactobacillus crispatus JV-V01 HM 103 measured after 48 hrs in 5% CO2 by CLSI method. The following applies: lactobacillus crispatus jv-v01, 48 h.
The test system of series [3] is Escherichia coli. Briefly: Effect on growth of Escherichia coli ATCC 25922 assessed as bacterial growth inhibition measured after 16 to 18 hrs by CLSI method. It is filed as organism-based. The following applies: in vivo. The method, boiled down:
(§1)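 CLSI microdilution. Colonies from TSA (16-20 h, 37 °C) suspended in PBS to 0.5 McFarland, then diluted in TSB to ~10^5 CFU/mL. Incubated with serial compound dilutions for 16-20 h at 37 °C. MIC is the lowest concentration inhibiting growth.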

Series [4] has as its system Bifidobacterium bifidum. Put plainly: Effect on growth of Bifidobacterium bifidum 212A ATCC 11863 measured after 48 hrs in anerobic conditions by CLSI method. Type of series: organism-based. The following applies: in vivo.
The subject of series [5] is Enterobacter cloacae. Put plainly: Effect on growth of Enterobacter cloacae ATCC BAA 1143 assessed as bacterial growth inhibition measured after 16 to 18 hrs grown in tryptic soy medium by CLSI method. Type of series: organism-based. The following applies: in vivo. The method, boiled down: as §1
Series [6] concerns Clostridioides difficile. Briefly: Antibacterial activity against Clostridium difficile VPI 10463 ATCC 43255 assessed as bacterial growth inhibition incubated for 48 hrs under anaerobic condition by CLSI protocol based assay. It is filed as functional. The following applies: ATCC 43255 VPI 10463, 48 h. In outline: (§2)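 Broth microdilution following CLSI guidance. Strains pre-grown anaerobically on BHIS agar (BHI plus yeast extract, vitamin K1, hemin) at 37 °C for 48 h. ~10^5 CFU/mL in BHIS broth added to serial compound dilutions. Incubated anaerobically at 37 °C for 48 h. MIC is the lowest concentration showing visible growth inhibition.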

Series [7] has as its system Lacticaseibacillus paracasei. Briefly: Effect on growth of Lactobacillus casei ATCC 334 measured after 48 hrs in 5% CO2 by CLSI method.
Series [8] has as its system Clostridioides difficile. Put plainly: Antibacterial activity against Clostridium difficile 4118 ATCC BAA 1870 assessed as bacterial growth inhibition incubated for 48 hrs under anaerobic condition by CLSI protocol-based assay. It is filed as functional. The following applies: 4118 ATCC BAA 1870, 48 h. The method, boiled down: as §2

Converted amounts (≈) assume the structure as drawn. A value given as a limit tells only on which side of the number the result lay.

Here are results for 20 molecules from ChEMBL document CHEMBL4334504 (J Med Chem, 2019).

As for `O=c1[nH]cnc2ccc([N+](=O)[O-])cc12`, the MIC is > 700 µM in series [1]; > 700 µM in series [2]; > 700 µM in series [3]; > 700 µM in series [4]; > 700 µM in series [5]; 335 µM (≈ 64 µg/mL) in series [6]. The MIC was > 700 µM in series [7] and 335 µM (≈ 64 µg/mL) in series [8].

Take `CN[C@H](CC(C)C)C(=O)N[C@H]1C(=O)N[C@@H](CC(N)=O)C(=O)N[C@H]2C(=O)N[C@H]3C(=O)N[C@H](C(=O)N[C@H](C(=O)O)c4cc(O)cc(O)c4-c4cc3ccc4O)[C@H](O)c3ccc(c(Cl)c3)Oc3cc2cc(c3O[C@@H]2O[C@H](CO)[C@@H](O)[C@H](O)[C@H]2O[C@H]2C[C@](C)(N)[C@H](O)[C@H](C)O2)Oc2ccc(cc2Cl)[C@H]1O` [VANCOMYCIN]: the MIC entry is “<= 1 uM” in series [1], “<= 1 uM” in series [2], 0.3 µM (≈ 0.435 µg/mL) in series [6] and 0.7 µM (≈ 1.01 µg/mL) in series [8].

`Cc1nc2c([N+](=O)[O-])cccc2c(=O)[nH]1`: the MIC in series [1] was > 700 µM; in series [2], > 700 µM; in series [3], > 700 µM; in series [4], > 700 µM; in series [5], > 700 µM; in series [6] it was 156 µM (≈ 32 µg/mL). Also, the MIC was > 700 µM in series [7] and 312 µM (≈ 64 µg/mL) in series [8].

As to `Cc1ncc([N+](=O)[O-])n1CCO` [METRONIDAZOLE], the MIC in series [1] was > 1496 µM; in series [2], > 1496 µM; in series [4], > 1496 µM; in series [6], 1.5 µM (≈ 0.257 µg/mL); in series [7] it was 47 µM (≈ 8.04 µg/mL); in series [8] it was 0.7 µM (≈ 0.12 µg/mL).

As to `O=c1[nH]c(/C=C/c2ccc(O)cc2)nc2c([N+](=O)[O-])csc12`, the values for the MIC in series [6] and in series [8] were 13 µM (≈ 4.1 µg/mL) and 26 µM (≈ 8.2 µg/mL), respectively.

As to `Cc1nc2c([N+](=O)[O-])csc2c(=O)n1-c1ccc(C(C)C)cc1`, the MIC in series [6] and in series [8] was > 389 µM throughout.

In the case of `COc1ccc(Cn2c(C)nc3c([N+](=O)[O-])csc3c2=O)cc1`, the MIC in series [6] and in series [8] was 24 µM (≈ 7.95 µg/mL) in each case.

With `O=c1[nH]c(/C=C/c2ccc([N+](=O)[O-])cc2)nc2c([N+](=O)[O-])csc12`, the MIC in series [6] was 12 µM (≈ 4.13 µg/mL); in series [8], 24 µM (≈ 8.26 µg/mL).

Turning to `O=c1[nH]c(/C=C/c2ccccc2)nc2c([N+](=O)[O-])csc12`, the MIC amounted to 52 µM (≈ 15.6 µg/mL) in series [6] and 13 µM (≈ 3.89 µg/mL) in series [8].

On to `COc1ccc(-n2c(C)nc3c([N+](=O)[O-])csc3c2=O)cc1`, for which the results for the MIC in series [6] and in series [8] were 101 µM (≈ 32 µg/mL) and 202 µM (≈ 64.1 µg/mL), respectively.

For `Cc1nc2c([N+](=O)[O-])csc2c(=O)n1CCc1ccccc1`, the MIC in series [6] and in series [8] was 13 µM (≈ 4.1 µg/mL) each time.

For `Cc1nc(Cl)c2scc([N+](=O)[O-])c2n1`, the MIC in series [6] is 34 µM (≈ 7.81 µg/mL); in series [8] it was 17 µM (≈ 3.9 µg/mL).

For the molecule `Cc1nc2c([N+](=O)[O-])csc2c(=O)n1-c1cccc(C(=O)O)c1`, the results for the MIC in series [6] and in series [8] were 193 µM (≈ 63.9 µg/mL) and > 386 µM, respectively.

As for `N#Cc1ccc(/C=C/c2nc3c([N+](=O)[O-])csc3c(=O)[nH]2)cc1`, the MIC in series [6] and in series [8] was > 197 µM each time.

Take `C#Cc1ccc(/C=C/c2nc3c([N+](=O)[O-])csc3c(=O)[nH]2)cc1`: the values for the MIC in series [6] and in series [8] were 12 µM (≈ 3.88 µg/mL) and 6 µM (≈ 1.94 µg/mL), respectively.

Turning to `Cc1nc2c([N+](=O)[O-])csc2c(=O)n1CC(=O)N1CCOCC1`, the figures for the MIC in series [6] and in series [8] were 94 µM (≈ 31.8 µg/mL) and 47 µM (≈ 15.9 µg/mL), respectively.

For GENTAMICIN, the values for the MIC in series [3] and in series [5] were 8 µM and “<= 1 uM”, respectively.

`O=c1[nH]c(-c2cccc([N+](=O)[O-])c2)nc2c([N+](=O)[O-])csc12`: the MIC in series [6] and in series [8] was 50 µM (≈ 15.9 µg/mL) each time.

For the molecule `O=C(O)c1ccc(/C=C/c2nc3c([N+](=O)[O-])csc3c(=O)[nH]2)o1`, the MIC in series [6] and in series [8] was > 384 µM each time.

As to `O=c1[nH]cnc2c([N+](=O)[O-])csc12`, the figures for the MIC in series [6] and in series [8] were 10 µM (≈ 1.97 µg/mL) and 20 µM (≈ 3.94 µg/mL), respectively.
